Data reported in ChEMBL document CHEMBL4689842, “EUbOPEN Chemogenomics Library wave 1” (2021).

Tests used:
[1] = system: HEK-293T; assay: Multiplex assay against HEK293T; format: toxicity, cell-based; conditions: human;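 as to Population Tubulin-Different-Phenotype (%): share of the cells with healthy nuclei that show this phenotype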
Summary of the method: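 Live cells were stained at seeding with Hoechst33342, BioTracker Green Microtubule Cytoskeleton Dye, MitoTracker Red and Annexin V Alexa Fluor 680. Following compound addition, they were imaged on a CQ1 microscope at 37°C and 5% CO2 and gated by CellPathfinder machine learning into Hoechst high-intensity objects or normal cells, with normal cells split into healthy, pyknosed or fragmented nuclei and pyknosed cells into mitotic or apoptotic. Tubulin, mitochondrial-mass and membrane-permeability phenotypes are per cents of healthy-nucleus cells.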

[2] = system: Fibroblast; assay: Incucyte cell viability with human fibroblast; format: toxicity, cell-based; conditions: 10 µM, compound concentration 10 uM; also: filed as whole numbers so only -1 and 0 and 1 occur
[3] = 12 h, 1 µM, compound concentration 1 uM, replicate 1
[4] = 12 h, 1 µM, compound concentration 1 uM, replicate 2
[5] = 12 h, 10 µM, compound concentration 10 uM, replicate 1
[6] = 12 h, 10 µM, compound concentration 10 uM, replicate 2
[7] = 24 h, 1 µM, compound concentration 1 uM, replicate 1
[8] = 24 h, 1 µM, compound concentration 1 uM, replicate 2
[9] = 24 h, 10 µM, compound concentration 10 uM, replicate 1
[10] = 24 h, 10 µM, compound concentration 10 uM, replicate 2
[11] = 48 h, 1 µM, compound concentration 1 uM, replicate 1
[12] = 48 h, 1 µM, compound concentration 1 uM, replicate 2
[13] = 48 h, 10 µM, compound concentration 10 uM, replicate 1
[14] = 48 h, 10 µM, compound concentration 10 uM, replicate 2

CCn1c(-c2nonc2N)nc2cnc(Oc3cccc(NC(=O)c4ccc(OCCN5CCOCC5)cc4)c3)cc21 [GSK-269962A]
Population Apoptotic (%) [1, 3]: 44% | Population Fragmented Nuclei (%) [1, 3]: 14% | Population Healthy Nuclei (%) [1, 3]: 26% | Population Hoechst High Intensity Objects (%) [1, 3]: 17% | Population Membrane Permeable-Phenotype (%) [1, 3]: 3% | Population Mitochondria Different-Phenotype (%) [1, 3]: 75% | Population Mitotic Cells (%) [1, 3]: 55% | Population Normal (%) [1, 3]: 82% | Population Pyknosed Nuclei (%) [1, 3]: 58% | Population Tubulin-Different-Phenotype (%) [1, 3]: 55% | Total Cell Count [1, 3]: 262 | Population Apoptotic (%) [1, 4]: 12% | Population Fragmented Nuclei (%) [1, 4]: 8% | Population Healthy Nuclei (%) [1, 4]: 44% | Population Hoechst High Intensity Objects (%) [1, 4]: 6% | Population Membrane Permeable-Phenotype (%) [1, 4]: 5% | Population Mitochondria Different-Phenotype (%) [1, 4]: 21% | Population Mitotic Cells (%) [1, 4]: 87% | Population Normal (%) [1, 4]: 93% | Population Pyknosed Nuclei (%) [1, 4]: 46% | Population Tubulin-Different-Phenotype (%) [1, 4]: 21% | Total Cell Count [1, 4]: 251 | Population Apoptotic (%) [1, 5]: 61% | Population Fragmented Nuclei (%) [1, 5]: 7% | Population Healthy Nuclei (%) [1, 5]: 20% | Population Hoechst High Intensity Objects (%) [1, 5]: 12% | Population Membrane Permeable-Phenotype (%) [1, 5]: 1% | Population Mitochondria Different-Phenotype (%) [1, 5]: 98% | Population Mitotic Cells (%) [1, 5]: 38% | Population Normal (%) [1, 5]: 87% | Population Pyknosed Nuclei (%) [1, 5]: 72% | Population Tubulin-Different-Phenotype (%) [1, 5]: 100% | Total Cell Count [1, 5]: 284 | Population Apoptotic (%) [1, 6]: 54% | Population Fragmented Nuclei (%) [1, 6]: 4% | Population Healthy Nuclei (%) [1, 6]: 13% | Population Hoechst High Intensity Objects (%) [1, 6]: 7% | Population Membrane Permeable-Phenotype (%) [1, 6]: 0% | Population Mitochondria Different-Phenotype (%) [1, 6]: 100% | Population Mitotic Cells (%) [1, 6]: 45% | Population Normal (%) [1, 6]: 92% | Population Pyknosed Nuclei (%) [1, 6]: 81% | Total Cell Count [1, 6]: 186 | Population Apoptotic (%) [1, 7]: 56% | Population Fragmented Nuclei (%) [1, 7]: 18% | Population Healthy Nuclei (%) [1, 7]: 30% | Population Hoechst High Intensity Objects (%) [1, 7]: 16% | Population Membrane Permeable-Phenotype (%) [1, 7]: 1% | Population Mitochondria Different-Phenotype (%) [1, 7]: 75% | Population Mitotic Cells (%) [1, 7]: 43% | Population Normal (%) [1, 7]: 83% | Population Pyknosed Nuclei (%) [1, 7]: 51% | Population Tubulin-Different-Phenotype (%) [1, 7]: 43% | Total Cell Count [1, 7]: 254 | Population Apoptotic (%) [1, 8]: 11% | Population Fragmented Nuclei (%) [1, 8]: 12% | Population Healthy Nuclei (%) [1, 8]: 61% | Population Hoechst High Intensity Objects (%) [1, 8]: 3% | Population Membrane Permeable-Phenotype (%) [1, 8]: 4% | Population Mitochondria Different-Phenotype (%) [1, 8]: 17% | Population Mitotic Cells (%) [1, 8]: 88% | Population Normal (%) [1, 8]: 96% | Population Pyknosed Nuclei (%) [1, 8]: 26% | Population Tubulin-Different-Phenotype (%) [1, 8]: 31% | Total Cell Count [1, 8]: 267 | Population Apoptotic (%) [1, 9]: 74% | Population Fragmented Nuclei (%) [1, 9]: 12% | Population Healthy Nuclei (%) [1, 9]: 31% | Population Hoechst High Intensity Objects (%) [1, 9]: 12% | Population Membrane Permeable-Phenotype (%) [1, 9]: 4% | Population Mitochondria Different-Phenotype (%) [1, 9]: 96% | Population Mitotic Cells (%) [1, 9]: 25% | Population Normal (%) [1, 9]: 87% | Population Pyknosed Nuclei (%) [1, 9]: 56% | Population Tubulin-Different-Phenotype (%) [1, 9]: 98% | Total Cell Count [1, 9]: 276 | Population Apoptotic (%) [1, 10]: 72% | Population Fragmented Nuclei (%) [1, 10]: 6% | Population Healthy Nuclei (%) [1, 10]: 22% | Population Hoechst High Intensity Objects (%) [1, 10]: 6% | Population Membrane Permeable-Phenotype (%) [1, 10]: 5% | Population Mitochondria Different-Phenotype (%) [1, 10]: 87% | Population Mitotic Cells (%) [1, 10]: 28% | Population Normal (%) [1, 10]: 93% | Population Pyknosed Nuclei (%) [1, 10]: 70% | Population Tubulin-Different-Phenotype (%) [1, 10]: 97% | Total Cell Count [1, 10]: 189 | Population Apoptotic (%) [1, 11]: 56% | Population Fragmented Nuclei (%) [1, 11]: 18% | Population Healthy Nuclei (%) [1, 11]: 23% | Population Hoechst High Intensity Objects (%) [1, 11]: 19% | Population Membrane Permeable-Phenotype (%) [1, 11]: 4% | Population Mitochondria Different-Phenotype (%) [1, 11]: 54% | Population Mitotic Cells (%) [1, 11]: 43% | Population Normal (%) [1, 11]: 80% | Population Pyknosed Nuclei (%) [1, 11]: 58% | Population Tubulin-Different-Phenotype (%) [1, 11]: 45% | Total Cell Count [1, 11]: 255 | Population Apoptotic (%) [1, 12]: 41% | Population Fragmented Nuclei (%) [1, 12]: 20% | Population Healthy Nuclei (%) [1, 12]: 66% | Population Hoechst High Intensity Objects (%) [1, 12]: 3% | Population Membrane Permeable-Phenotype (%) [1, 12]: 5% | Population Mitochondria Different-Phenotype (%) [1, 12]: 12% | Population Mitotic Cells (%) [1, 12]: 58% | Population Normal (%) [1, 12]: 96% | Population Pyknosed Nuclei (%) [1, 12]: 12% | Population Tubulin-Different-Phenotype (%) [1, 12]: 30% | Total Cell Count [1, 12]: 329 | Population Apoptotic (%) [1, 13]: 80% | Population Fragmented Nuclei (%) [1, 13]: 18% | Population Healthy Nuclei (%) [1, 13]: 40% | Population Hoechst High Intensity Objects (%) [1, 13]: 11% | Population Membrane Permeable-Phenotype (%) [1, 13]: 1% | Population Mitochondria Different-Phenotype (%) [1, 13]: 97% | Population Mitotic Cells (%) [1, 13]: 19% | Population Normal (%) [1, 13]: 88% | Population Pyknosed Nuclei (%) [1, 13]: 41% | Population Tubulin-Different-Phenotype (%) [1, 13]: 97% | Total Cell Count [1, 13]: 286 | Population Apoptotic (%) [1, 14]: 82% | Population Fragmented Nuclei (%) [1, 14]: 5% | Population Healthy Nuclei (%) [1, 14]: 56% | Population Hoechst High Intensity Objects (%) [1, 14]: 7% | Population Mitochondria Different-Phenotype (%) [1, 14]: 89% | Population Mitotic Cells (%) [1, 14]: 17% | Population Normal (%) [1, 14]: 92% | Population Pyknosed Nuclei (%) [1, 14]: 38% | Population Tubulin-Different-Phenotype (%) [1, 14]: 99% | Total Cell Count [1, 14]: 192 | Growth Rate ([2]; 0 h, replicate number 1, timepoint 0 hours): 0 | Growth Rate ([2]; 24 h, replicate number 1, timepoint 24 hours): 1
